Calls of active or inactive are those of the source. No cut-off for these calls is given here.
Key:
RAW264.7 [1] = experiment: Antiinflammatory activity in mouse RAW264.7 cells assessed as reduction in LPS-induced nitric oxide production at 1 pM to 100 nM incubated for 2 hrs prior to LPS challenge measured after 24 hrs by Griess assay; assay type: functional, cell-based
Procedure, shortened: (§1)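 RAW 264.7 macrophages were plated at 1×10^5 per well, grown overnight and washed with PBS. Compounds in water (final 1 pM-100 nM, medium with 2% FCS) were added 2 h at 37 °C before E. coli 0111:B4 LPS, 2.5 µg/mL. TNF-α was sampled at 8 h; IL-6 and nitrite (Griess) at 24 h. ELISA was used for cytokines. Values are % of the LPS + medium value in each experiment. Budesonide was the reference. 2-3 experiments, 6 wells per concentration.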

RAW264.7 [2] = experiment: Antiinflammatory activity in mouse RAW264.7 cells assessed as reduction in LPS-induced TNF-alpha production at 1 pM to 100 nM incubated for 2 hrs prior to LPS challenge measured after 8 hrs by ELISA; assay type: functional, cell-based; procedure, shortened: as §1
RAW264.7 [3] = experiment: Cytoprotective activity against H2O2-induced oxidative stress in mouse RAW264.7 cells assessed as cell viability at 1 pM incubated for 2 hrs prior to H2O2 addition measured after 24 hrs by MTT assay (reference value: 68 to 72.8%); assay type: functional; details: read-out: Activity
[4] = Cytotoxicity against mouse RAW264.7 cells assessed as cell viability at 10^-8 M after 24 hrs by MTT assay relative to control; assay type: cell-based; details: read-out: Activity
Procedure, shortened: (§2)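 RAW 264.7 cells, seeded at 1×10^4 cells/mL and incubated 24 h, were exposed to compound from 1 pM to 100 nM. Viability was read by MTT (final 0.5 mg/mL, 1 h at 37 °C), with formazan dissolved in DMSO and OD at 570 nm. Results are compared with medium-only cells.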

[5] = Cytotoxicity against mouse RAW264.7 cells assessed as cell viability at 10^-7 M after 24 hrs by MTT assay relative to control; assay type: cell-based; details: read-out: Activity; procedure, shortened: as §2
[6] = Cytotoxicity against mouse RAW264.7 cells assessed as cell viability at 10^-9 M after 24 hrs by MTT assay relative to control; assay type: cell-based; details: read-out: Activity; procedure, shortened: as §2
[7] = Cytotoxicity against mouse RAW264.7 cells assessed as cell viability at 10^-11 M after 24 hrs by MTT assay relative to control; assay type: cell-based; details: read-out: Activity; procedure, shortened: as §2
[8] = Cytotoxicity against mouse RAW264.7 cells assessed as cell viability at 10^-10 M after 24 hrs by MTT assay relative to control; assay type: cell-based; details: read-out: Activity; procedure, shortened: as §2
[9] = Cytotoxicity against mouse RAW264.7 cells assessed as cell viability at 10^-12 M after 24 hrs by MTT assay relative to control; assay type: cell-based; details: read-out: Activity; procedure, shortened: as §2
RAW264.7 [10] = experiment: Antiinflammatory activity in mouse RAW264.7 cells assessed as reduction in LPS-induced nitric oxide production at 10 pM incubated for 2 hrs prior to LPS challenge measured after 24 hrs by Griess assay; assay type: functional; design: scale not given: the % may be the effect or the level left; procedure, shortened: as §1
RAW264.7 [11] = experiment: Antiinflammatory activity in mouse RAW264.7 cells assessed as reduction in LPS-induced IL-6 production at 10 pM incubated for 2 hrs prior to LPS challenge measured after 24 hrs by ELISA; assay type: functional; design: scale not given: the % may be the effect or the level left; procedure, shortened: as §1
RAW264.7 [12] = experiment: Antiinflammatory activity in mouse RAW264.7 cells assessed as reduction in LPS-induced TNF-alpha production at 10 pM incubated for 2 hrs prior to LPS challenge measured after 8 hrs by ELISA; assay type: functional; design: scale not given: the % may be the effect or the level left; procedure, shortened: as §1
Mus musculus [13] = experiment: Acute toxicity in Balb/C mouse assessed as change in activity at 100 umol/kg, sc measured over 72 hrs; assay type: organism-based; details: in vivo
Procedure, shortened: (§3)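 Male Balb/C mice, 24-28 g, groups of 3; single sc injection of compound at 100 μmoles/kg or saline (1 mL/100 g). Food and water intake, body weight and general activity monitored over 72 h against saline-injected animals.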

Mus musculus [14] = experiment: Antiinflammatory activity in Balb/C mouse assessed as reduction in LPS-induced IL6 production in liver at 0.1 to 10 umol/kg, sc administered LPS 15 mins post compound treatment measured after 4 hrs by ELISA; assay type: functional, organism-based
Mus musculus [15] = experiment: Acute toxicity in Balb/C mouse assessed as change in food intake at 100 umol/kg, sc measured over 72 hrs; assay type: organism-based; details: in vivo; procedure, shortened: as §3
Mus musculus [16] = experiment: Acute toxicity in Balb/C mouse assessed as change in water intake at 100 umol/kg, sc measured over 72 hrs; assay type: organism-based; details: in vivo; procedure, shortened: as §3
Mus musculus [17] = experiment: Acute toxicity in Balb/C mouse assessed as change in body weight at 100 umol/kg, sc measured over 72 hrs; assay type: organism-based; details: in vivo; procedure, shortened: as §3
RAW264.7 [18] = experiment: Antiinflammatory activity in mouse RAW264.7 cells assessed as reduction in LPS-induced IL-6 production at 100 pM incubated for 2 hrs prior to LPS challenge measured after 24 hrs by ELISA; assay type: functional; design: scale not given: the % may be the effect or the level left; procedure, shortened: as §1
RAW264.7 [19] = experiment: Antiinflammatory activity in mouse RAW264.7 cells assessed as reduction in LPS-induced nitric oxide production at 100 pM incubated for 2 hrs prior to LPS challenge measured after 24 hrs by Griess assay; assay type: functional; design: scale not given: the % may be the effect or the level left; procedure, shortened: as §1
RAW264.7 [20] = experiment: Cytoprotective activity against H2O2-induced oxidative stress in mouse RAW264.7 cells assessed as decrease in LDH release at 1 pM incubated for 2 hrs prior to H2O2 addition by colorimetric assay relative to control; assay type: functional; design: scale not given: the % may be the effect or the level left
Procedure, shortened: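 RAW 264.7 cells were seeded and pretreated with compound before H2O2 100 µM, in serum-free medium. Collected medium was centrifuged and incubated with reaction mix 30 min at room temperature. LDH was measured as NADH formation by colorimetric read at 490 nm. n = 8-10 replicates per concentration.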

Mus musculus [21] = experiment: Antiinflammatory activity in Balb/C mouse assessed as reduction in LPS-induced TNF-alpha production in plasma at 0.1 umol/kg, sc administered LPS 15 mins post compound treatment measured after 4 hrs by ELISA; assay type: functional, organism-based
Procedure, shortened: (§4)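 Male Balb/C mice, 7-8 weeks old, given compound sc (0.1, 1 or 10 µmoles/kg) or saline. LPS 10 mg/kg was given ip 15 min later, and mice were killed 4 h after that. Spleens were homogenized in PBS with protease inhibitor and centrifuged at 14,000 g, 4 °C. Cytokines in plasma and tissue supernatants were measured by ELISA, with protein by BCA. Dexamethasone 5.6 µmoles/kg was the reference. n = 8-10 mice per treatment.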

Mus musculus [22] = experiment: Antiinflammatory activity in Balb/C mouse assessed as reduction in LPS-induced IL6 production in plasma at 0.1 umol/kg, sc administered LPS 15 mins post compound treatment measured after 4 hrs by ELISA; assay type: functional, organism-based; procedure, shortened: as §4
Mus musculus [23] = experiment: Antiinflammatory activity in Balb/C mouse assessed as reduction in LPS-induced TNF-alpha production in spleen at 0.1 umol/kg, sc administered LPS 15 mins post compound treatment measured after 4 hrs by ELISA; assay type: functional, organism-based; procedure, shortened: as §4
Mus musculus [24] = experiment: Antiinflammatory activity in Balb/C mouse assessed as reduction in LPS-induced IL6 production in spleen at 0.1 umol/kg, sc administered LPS 15 mins post compound treatment measured after 4 hrs by ELISA; assay type: functional, organism-based; procedure, shortened: as §4
Mus musculus [25] = experiment: Antiinflammatory activity in Balb/C mouse assessed as reduction in LPS-induced IL6 production in brain at 0.1 umol/kg, sc administered LPS 15 mins post compound treatment measured after 4 hrs by ELISA; assay type: functional, organism-based
RAW264.7 [26] = experiment: Cytoprotective activity against H2O2-induced oxidative stress in mouse RAW264.7 cells assessed as decrease in LDH release at 1 pM incubated for 2 hrs prior to H2O2 addition by colorimetric assay relative to control; design: scale not given: the % may be the effect or the level left

For `COC(=O)CCN1CCc2cc(Cl)ccc21.Cc1ccc(S(C)(=O)=O)cc1`, the Activity (RAW264.7 [1]) was “Active”, the Activity (RAW264.7 [2]) was “Active” and the viability at 1 pM (RAW264.7 [3]) was 89.7%. The viability at 24 h, 0.01 µM [4] was 107%, the viability at 24 h, 0.1 µM [5] was 105% and the viability at 24 h, 0.001 µM [6] was 104%. It also gave a viability at 24 h, 1e-05 µM [7] of 106%, a viability at 24 h, 0.0001 µM [8] of 104% and a viability at 24 h, 1e-06 µM [9] of 108%. The Activity (RAW264.7 [10]) was 50%, the Activity (RAW264.7 [11]) was 50% and the Activity (RAW264.7 [12]) was 50%.
In the case of `CC(C)NC(=O)CCN1CCc2ccccc21.Cl`, the Activity (Mus musculus [13]) is reported as “Non-Toxic”, the Activity (Mus musculus [14]) is reported as “inactive” and the Activity (Mus musculus [15]) is reported as “Non-Toxic”. The Activity (Mus musculus [16]) was “Non-Toxic”, the Activity (Mus musculus [17]) was “Non-Toxic” and the Activity (RAW264.7 [18]) was 50%. The Activity (RAW264.7 [19]) was 50%, the Activity (RAW264.7 [20]) was 16% and the viability at 1 pM (RAW264.7 [3]) was 93.7%. For the same compound, the Activity (Mus musculus [21]) was “Active”, the Activity (Mus musculus [22]) was “Active” and the Activity (Mus musculus [23]) was “Active”. For the same compound, the Activity (Mus musculus [24]) was “Active”, the Activity (Mus musculus [25]) was “Active” and the Activity (RAW264.7 [10]) was 50%. For the same compound, the Activity (RAW264.7 [11]) was 50%, the Activity (RAW264.7 [12]) was 50% and the Activity (RAW264.7 [26]) was 16%.
